Converted amounts (≈) assume the structure as drawn. Non-standard residues stand in square brackets, D forms with d. Residues, ends and D or L forms follow the SMILES beside them. *: point of attachment. Phe(3-F) = N[C@@H](Cc1cccc(F)c1)C(=O)O; Ethyl(2-NH2) = NCC*
How the values were obtained:
Saccharomyces cerevisiae [1] = assay: Drug uptake in Saccharomyces cerevisiae AD12345678 at 200 uM pretreated for 10 mins measured after 60 mins by fluorescamine staining; format: ADME, organism-based; conditions: in vivo, 1 h
Saccharomyces cerevisiae [2] = assay: Drug uptake in Saccharomyces cerevisiae ADCDR1 expressing Candida albicans CDR1 efflux pump at 200 uM pretreated for 10 mins measured after 60 mins by fluorescamine staining; format: ADME, organism-based; conditions: in vivo, 1 h
Saccharomyces cerevisiae [3] = assay: Drug uptake in Saccharomyces cerevisiae ADCDR2 expressing Candida albicans CDR2 efflux pump at 200 uM pretreated for 10 mins measured after 60 mins by fluorescamine staining; format: ADME, organism-based; conditions: in vivo, 1 h
Saccharomyces cerevisiae [4] = assay: Drug uptake in Saccharomyces cerevisiae ADMDR1 expressing Candida albicans MDR1 efflux pump at 200 uM pretreated for 10 mins measured after 60 mins by fluorescamine staining; format: ADME, organism-based; conditions: in vivo, 1 h
Saccharomyces cerevisiae [5] = assay: Antifungal activity against wild type Saccharomyces cerevisiae ATCC 9763 in YNPG-proline medium after 24 hrs by microdilution method; format: functional; conditions: ATCC 9763, 24 h
Saccharomyces cerevisiae [6] = assay: Antifungal activity against Saccharomyces cerevisiae AD12345678 in YNPG-proline medium after 24 hrs by microdilution method; format: functional; conditions: AD12345678, 24 h
Saccharomyces cerevisiae [7] = assay: Antifungal activity against Saccharomyces cerevisiae ADCDR1 expressing Candida albicans CDR1 efflux pump in YNPG-proline medium after 24 hrs by microdilution method; format: functional; conditions: ADCDR1, 24 h
Saccharomyces cerevisiae [8] = assay: Antifungal activity against Saccharomyces cerevisiae ADCDR2 expressing Candida albicans CDR2 efflux pump in YNPG-proline medium after 24 hrs by microdilution method; format: functional; conditions: ADCDR2, 24 h
Saccharomyces cerevisiae [9] = assay: Antifungal activity against Saccharomyces cerevisiae ADMDR1 expressing Candida albicans MDR1 efflux pump in YNPG-proline medium after 24 hrs by microdilution method; format: functional; conditions: ADMDR1, 24 h
Candida albicans [10] = assay: Antifungal activity against wild type Candida albicans 10261 in RPMI-1640 buffered medium after 24 hrs by microdilution method; format: functional
In short: (§1)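 C. albicans cells were grown in 2% glucose, 1% yeast extract, 1% Bacto peptone medium before testing. […] CARE-2 fingerprinting confirmed that each pair is a single strain.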

Candida albicans [11] = assay: Antifungal activity against fluconazole sensitive Candida albicans isolate Gu4 in RPMI-1640 buffered medium after 24 hrs by microdilution method; format: functional; in short: as §1
Candida albicans [12] = assay: Antifungal activity against fluconazole sensitive Candida albicans isolate B3 in RPMI-1640 buffered medium after 24 hrs by microdilution method; format: functional; in short: as §1
Candida albicans [13] = assay: Antifungal activity against fluconazole resistant Candida albicans isolate B4 overexpressing MDR1 in RPMI-1640 buffered medium after 24 hrs by microdilution method; format: functional; in short: as §1
Candida albicans [14] = assay: Antifungal activity against fluconazole resistant Candida albicans isolate Gu5 overexpressing CDR1 and CDR2 in RPMI-1640 buffered medium after 24 hrs by microdilution method; format: functional; conditions: isolate Gu5, 24 h
In short: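 C. albicans cells were grown in 2% glucose, 1% yeast extract, 1% Bacto peptone medium before testing. CARE-2 fingerprinting confirmed that each pair is a single strain.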

Saccharomyces cerevisiae [15] = assay: Prodrug stability in wild type Saccharomyces cerevisiae ATCC 9763 assessed as compound cleavage rate measured per mg of protein; format: ADME, organism-based; conditions: in vivo
Saccharomyces cerevisiae [16] = assay: Prodrug stability in Saccharomyces cerevisiae AD12345678 assessed as compound cleavage rate measured per mg of protein; format: ADME, organism-based; conditions: in vivo
Saccharomyces cerevisiae [17] = assay: Prodrug stability in Saccharomyces cerevisiae ADCDR1 expressing Candida albicans CDR1 efflux pump assessed as compound cleavage rate measured per mg of protein; format: ADME, organism-based; conditions: in vivo
Saccharomyces cerevisiae [18] = assay: Prodrug stability in Saccharomyces cerevisiae ADCDR2 expressing Candida albicans CDR2 efflux pump assessed as compound cleavage rate measured per mg of protein; format: ADME, organism-based; conditions: in vivo
Saccharomyces cerevisiae [19] = assay: Prodrug stability in Saccharomyces cerevisiae ADMDR1 expressing Candida albicans MDR1 efflux pump assessed as compound cleavage rate measured per mg of protein; format: ADME, organism-based; conditions: in vivo
Candida albicans [20] = assay: Prodrug stability in wild type Candida albicans 10261 assessed as compound cleavage rate measured per mg of protein; format: ADME, organism-based; conditions: in vivo
Candida albicans [21] = assay: Prodrug stability in fluconazole sensitive Candida albicans isolate Gu4 assessed as compound cleavage rate measured per mg of protein; format: ADME, organism-based; conditions: in vivo
In short: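 Oligopeptides were incubated with cell extracts of the yeast cells, and their hydrolytic enzymes cleaved them. The amino acids released were quantified by the Cd-ninhydrin method.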

Candida albicans [22] = assay: Prodrug stability in fluconazole sensitive Candida albicans isolate B3 assessed as compound cleavage rate measured per mg of protein; format: ADME, organism-based; conditions: in vivo
[23] = Candida albicans, 10261, 24 h, read-out: MIC
[24] = Candida albicans, isolate Gu4, 24 h, read-out: MIC
[25] = Candida albicans, isolate B3, 24 h, read-out: MIC
[26] = Candida albicans, isolate B4, 24 h, read-out: MIC

C[C@H](N)C(=O)N[C@@H](C)C(=O)N[C@@H](C)C(=O)O
Drug uptake (Saccharomyces cerevisiae [1]): 3.15 nmol/min/mg
Drug uptake (Saccharomyces cerevisiae [2]): 5.3 nmol/min/mg
Drug uptake (Saccharomyces cerevisiae [3]): 4.74 nmol/min/mg
Drug uptake (Saccharomyces cerevisiae [4]): 2.91 nmol/min/mg

OC(Cn1cncn1)(Cn1cncn1)c1ccc(F)cc1F [FLUCONAZOLE]
MIC (Saccharomyces cerevisiae [5]): 2 mg/L (≈ 6.53 µM)
MIC (Saccharomyces cerevisiae [6]): 1 mg/L (≈ 3.27 µM)
MIC (Saccharomyces cerevisiae [7]): 32 mg/L (≈ 104 µM)
MIC (Saccharomyces cerevisiae [8]): 16 mg/L (≈ 52.2 µM)
MIC (Saccharomyces cerevisiae [9]): 32 mg/L (≈ 104 µM)
MIC (Candida albicans [10]): 4 mg/L (≈ 13.1 µM)
MIC (Candida albicans [10]; [23]): 4 mg/L (≈ 13.1 µM)
MIC (Candida albicans [11]): 8 mg/L (≈ 26.1 µM)
MIC (Candida albicans [11]; [24]): 8 mg/L (≈ 26.1 µM)
MIC (Candida albicans [12]): 4 mg/L (≈ 13.1 µM)
MIC (Candida albicans [12]; [25]): 4 mg/L (≈ 13.1 µM)
MIC (Candida albicans [13]): 64 mg/L (≈ 209 µM)
MIC (Candida albicans [13]; [26]): 64 mg/L (≈ 209 µM)

CC(C)C[C@H](NC(=O)[C@@H](N)COCCN)C(=O)NCC(=O)O
MIC (Saccharomyces cerevisiae [5]): 8 mg/L (≈ 25.1 µM)
MIC (Saccharomyces cerevisiae [6]): 4 mg/L (≈ 12.6 µM)
MIC (Saccharomyces cerevisiae [7]): 1 mg/L (≈ 3.14 µM)
MIC (Saccharomyces cerevisiae [8]): 1 mg/L (≈ 3.14 µM)
MIC (Saccharomyces cerevisiae [9]): 4 mg/L (≈ 12.6 µM)
MIC (Candida albicans [10]; [23]): 128 mg/L (≈ 402 µM)
MIC (Candida albicans [11]; [24]): 256 mg/L (≈ 804 µM)
MIC (Candida albicans [14]): 16 mg/L (≈ 50.3 µM)
MIC (Candida albicans [12]; [25]): 64 mg/L (≈ 201 µM)
MIC (Candida albicans [13]; [26]): 32 mg/L (≈ 101 µM)

CC(C)C[C@H](NC(=O)[C@H](CC(C)C)NC(=O)[C@H](CC(C)C)NC(=O)[C@@H](N)COCCN)C(=O)NCC(=O)O (H-S(Ethyl(2-NH2))LLLG-OH)
Drug uptake (Saccharomyces cerevisiae [1]): 0.31 nmol/min/mg
Drug uptake (Saccharomyces cerevisiae [2]): 0.49 nmol/min/mg
Drug uptake (Saccharomyces cerevisiae [3]): 0.51 nmol/min/mg
Drug uptake (Saccharomyces cerevisiae [4]): 0.28 nmol/min/mg
Stability (Saccharomyces cerevisiae [15]): 14 nmol/min
Stability (Saccharomyces cerevisiae [16]): 14 nmol/min
Stability (Saccharomyces cerevisiae [17]): 14 nmol/min
Stability (Saccharomyces cerevisiae [18]): 14 nmol/min
Stability (Saccharomyces cerevisiae [19]): 14 nmol/min
Stability (Candida albicans [20]): 20 nmol/min
Stability (Candida albicans [21]): 20 nmol/min
Stability (Candida albicans [22]): 20 nmol/min

C[C@H](N)C(=O)O [ALANINE]
Drug uptake (Saccharomyces cerevisiae [1]): 3.51 nmol/min/mg
Drug uptake (Saccharomyces cerevisiae [2]): 4.16 nmol/min/mg
Drug uptake (Saccharomyces cerevisiae [3]): 4.35 nmol/min/mg
Drug uptake (Saccharomyces cerevisiae [4]): 3.33 nmol/min/mg

C[C@H](NC(=O)[C@H](Cc1cnc[nH]1)NC(=O)[C@H](CO)NC(=O)[C@@H](N)CC(=O)O)C(=O)N[C@@H](CCCCN)C(=O)N[C@@H](CCCNC(=N)N)C(=O)N[C@@H](Cc1cnc[nH]1)C(=O)N[C@@H](Cc1cnc[nH]1)C(=O)NCC(=O)N[C@@H](Cc1ccc(O)cc1)C(=O)N[C@@H](CCCCN)C(=O)N[C@@H](CCCNC(=N)N)C(=O)N[C@@H](CCCCN)C(=O)N[C@@H](Cc1ccccc1)C(=O)N[C@@H](Cc1cnc[nH]1)C(=O)N[C@@H](CCC(=O)O)C(=O)N[C@@H](CCCCN)C(=O)N[C@@H](Cc1cnc[nH]1)C(=O)N[C@@H](Cc1cnc[nH]1)C(=O)N[C@@H](CO)C(=O)N[C@@H](Cc1cnc[nH]1)C(=O)N[C@@H](CCCNC(=N)N)C(=O)NCC(=O)N[C@@H](Cc1ccc(O)cc1)C(=O)O [HISTATIN 5]
MIC (Saccharomyces cerevisiae [5]): 128 mg/L (≈ 42.2 µM)
MIC (Saccharomyces cerevisiae [6]): 128 mg/L (≈ 42.2 µM)
MIC (Saccharomyces cerevisiae [7]): 128 mg/L (≈ 42.2 µM)
MIC (Saccharomyces cerevisiae [8]): 128 mg/L (≈ 42.2 µM)
MIC (Saccharomyces cerevisiae [9]): 128 mg/L (≈ 42.2 µM)
MIC (Candida albicans [10]; [23]): 32 mg/L (≈ 10.5 µM)
MIC (Candida albicans [11]; [24]): 32 mg/L (≈ 10.5 µM)
MIC (Candida albicans [14]): 32 mg/L (≈ 10.5 µM)
MIC (Candida albicans [12]; [25]): 32 mg/L (≈ 10.5 µM)
MIC (Candida albicans [13]; [26]): 32 mg/L (≈ 10.5 µM)
Stability (Candida albicans [20]): 0.3 nmol/min
Stability (Candida albicans [21]): 0.3 nmol/min
Stability (Candida albicans [22]): 0.3 nmol/min

CSCC[C@H](NC(=O)[C@@H](N)CCSC)C(=O)N[C@@H](Cc1cccc(F)c1)C(=O)O (H-Met-Met-[Phe(3-F)]-OH)
MIC (Saccharomyces cerevisiae [5]): 256 mg/L (≈ 575 µM)
MIC (Saccharomyces cerevisiae [6]): 512 mg/L (≈ 1150 µM)
MIC (Saccharomyces cerevisiae [7]): 32 mg/L (≈ 71.8 µM)
MIC (Saccharomyces cerevisiae [8]): 32 mg/L (≈ 71.8 µM)
MIC (Saccharomyces cerevisiae [9]): 256 mg/L (≈ 575 µM)
MIC (Candida albicans [10]; [23]): 128 mg/L (≈ 287 µM)
MIC (Candida albicans [11]; [24]): 128 mg/L (≈ 287 µM)
MIC (Candida albicans [14]): 32 mg/L (≈ 71.8 µM)
MIC (Candida albicans [12]; [25]): 128 mg/L (≈ 287 µM)
MIC (Candida albicans [13]; [26]): 128 mg/L (≈ 287 µM)
Drug uptake (Saccharomyces cerevisiae [1]): 0.64 nmol/min/mg
Drug uptake (Saccharomyces cerevisiae [2]): 1.11 nmol/min/mg
Drug uptake (Saccharomyces cerevisiae [3]): 1.23 nmol/min/mg
Drug uptake (Saccharomyces cerevisiae [4]): 0.67 nmol/min/mg
Stability (Saccharomyces cerevisiae [15]): 14 nmol/min
Stability (Saccharomyces cerevisiae [16]): 14 nmol/min
Stability (Saccharomyces cerevisiae [17]): 14 nmol/min
Stability (Saccharomyces cerevisiae [18]): 14 nmol/min
Stability (Saccharomyces cerevisiae [19]): 14 nmol/min
Stability (Candida albicans [20]): 20 nmol/min
Stability (Candida albicans [21]): 20 nmol/min
Stability (Candida albicans [22]): 20 nmol/min

CCC[C@H](N)C(=O)N[C@@H](CNC(=O)/C=C/C(=O)OC)C(=O)O
MIC (Saccharomyces cerevisiae [5]): 4 mg/L (≈ 12.7 µM)
MIC (Saccharomyces cerevisiae [6]): 4 mg/L (≈ 12.7 µM)
MIC (Saccharomyces cerevisiae [7]): 0.5 mg/L (≈ 1.59 µM)
MIC (Saccharomyces cerevisiae [8]): 1 mg/L (≈ 3.17 µM)
MIC (Saccharomyces cerevisiae [9]): 4 mg/L (≈ 12.7 µM)
MIC (Candida albicans [10]; [23]): 2 mg/L (≈ 6.34 µM)
MIC (Candida albicans [11]; [24]): 2 mg/L (≈ 6.34 µM)
MIC (Candida albicans [14]): 0.125 mg/L (≈ 0.396 µM)
MIC (Candida albicans [12]; [25]): 4 mg/L (≈ 12.7 µM)
MIC (Candida albicans [13]; [26]): 4 mg/L (≈ 12.7 µM)
Drug uptake (Saccharomyces cerevisiae [1]): 0.96 nmol/min/mg
Drug uptake (Saccharomyces cerevisiae [2]): 1.86 nmol/min/mg
Drug uptake (Saccharomyces cerevisiae [3]): 1.56 nmol/min/mg
Drug uptake (Saccharomyces cerevisiae [4]): 1.02 nmol/min/mg
Stability (Saccharomyces cerevisiae [15]): 14 nmol/min
Stability (Saccharomyces cerevisiae [16]): 14 nmol/min
Stability (Saccharomyces cerevisiae [17]): 14 nmol/min
Stability (Saccharomyces cerevisiae [18]): 14 nmol/min
Stability (Saccharomyces cerevisiae [19]): 14 nmol/min
Stability (Candida albicans [20]): 20 nmol/min
Stability (Candida albicans [21]): 20 nmol/min
Stability (Candida albicans [22]): 20 nmol/min

From ChEMBL document CHEMBL1649115, “Enhanced susceptibility to antifungal oligopeptides in yeast strains overexpressing ABC multidrug efflux pumps” (Antimicrob Agents Chemother, 2008)
